The list is not random: actives were taken first. Their share in the collection is about 0.95%.
HNF4A DNA FP: change in binding of human HNF4A to DNA, primary screen, biochemical, fluorescence polarization, FITC-DNA; 0.3% of 360,000 active; Hepatocyte nuclear factor 4-alpha (Homo sapiens), P41235; AID 1224865, 2016; 1 h; activity change, % at 10 µM; in the data active = activity change above about 30%, passing the limit was not always enough
Target sequence (P41235 whole entry, looked up): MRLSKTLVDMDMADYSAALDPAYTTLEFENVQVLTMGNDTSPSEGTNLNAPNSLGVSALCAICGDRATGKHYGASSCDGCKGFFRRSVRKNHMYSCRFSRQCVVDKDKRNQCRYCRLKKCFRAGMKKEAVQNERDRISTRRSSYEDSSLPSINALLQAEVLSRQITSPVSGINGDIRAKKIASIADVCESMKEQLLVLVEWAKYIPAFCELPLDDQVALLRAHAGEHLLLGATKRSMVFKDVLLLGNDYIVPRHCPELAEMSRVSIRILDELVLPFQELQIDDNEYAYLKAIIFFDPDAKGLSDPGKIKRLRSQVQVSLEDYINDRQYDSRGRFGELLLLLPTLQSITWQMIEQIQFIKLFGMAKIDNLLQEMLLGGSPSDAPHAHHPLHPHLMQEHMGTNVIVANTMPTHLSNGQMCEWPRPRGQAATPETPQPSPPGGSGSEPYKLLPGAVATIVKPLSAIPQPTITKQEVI
ARFGAP1 inhibitor: inhibitors of rat ARFGAP1 GAP activity, primary screen, biochemical, fluorescence polarization, GDP tracer | ADP-ribosylation factor GTPase-activating protein 1 (Rattus norvegicus), Q62848 | Arfgap1-stimulated ARF1 GTP hydrolysis, GDP FP detection | inhibition, % at 16.5 µM | 0.26% of 360,000 active;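 active = inhibition above a per-plate limit, mean inhibition of low control wells plus 3 SD, cut at about 25% in these data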
Target sequence (Q62848 1-136 limits assumed): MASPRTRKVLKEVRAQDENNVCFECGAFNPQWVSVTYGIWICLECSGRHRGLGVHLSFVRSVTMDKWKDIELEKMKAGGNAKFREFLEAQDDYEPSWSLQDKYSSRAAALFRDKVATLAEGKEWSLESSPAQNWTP
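Assay system: purified rat His6-Arfgap1 residues 1-136 (GAP domain); Reagent: human Δ17 ARF1 bound to GTP; Dosing: 16.5 µM single point, 1.26% DMSO; Times: GTP hydrolysis reaction 2 h at 25 °C; Signal: FP, GDP Alexa 633 tracer displaced from anti-GDP antibody, 620/688 nm; Measure: % inhibition from polarization.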
ASAP1 GAP inh: inhibitors of human ASAP1 ArfGAP activity, primary screen, biochemical, fluorescence polarization | inhibition, % at 16.5 µM | AID 624377, 2012 | ASAP1-stimulated ARF1 GTP hydrolysis, GDP FP detection | 0.19% of 360,000 active | Arf-GAP with SH3 domain, ANK repeat and PH domain-containing protein 1 (Homo sapiens), …; in the data active = inhibition above about 25%
CSN deneddyl inh: inhibitors of CSN-mediated cullin deneddylation, primary screen, biochemical, fluorescence polarization, uHTS. COP9 signalosome complex subunit 5 (Homo sapiens), Q92905. Purified CSN, SCF-Nedd8-OG deneddylation. inhibition, % at 12.5 µM. 0.38% of 360,000 active;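 active = pattern-corrected inhibition above about 35%, with an unprinted fluorescence ratio check between 0.5 and 1.5, limit read from the data, passing the limit was not always enough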
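Assay system: Purified human Csn5 enzyme expressed in HEK293T cells | Amount: Enzyme 0.24 nM | Measured by: Fluorescence polarization readout | Medium: Tris/NaCl/DTT buffer, pH 7.5 | Compound dosing: One concentration, 12.5 µM, 0.25% DMSO | Times: 90 min incubation of compound, enzyme and substrate at room temperature | Control set: no-enzyme wells high, enzyme-with-substrate wells low | Read-out: % inhibition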
Large screens that a line does not name were inactive.

COc1cccc(-c2nc3nc(C)cc(C)n3c2Nc2c(C)cccc2C)c1	HNF4A DNA FP 53.3
C#CCNCCS(=O)(=O)N(Cc1ccc(Br)cc1)[C@@H](C)C(=O)O	none
O=C(O)c1ccccc1N/N=C/c1c(Sc2nnnn2-c2ccccc2)nc2ccccn2c1=O	HNF4A DNA FP 96, CSN deneddyl inh 97
CCn1cc(CNC(=O)/C=C/c2cnn(C)c2)c(C)n1	HNF4A DNA FP 45.4
CC(=O)Nc1sc2c(c1C#N)CCN(Cc1ccccc1)C2	none
Cc1c(O)ccc(/C(Cc2ccc3ccccc3n2)=N\O)c1O	none
O=C(NC1CCCC1)[C@@H]1CCCN1C(=O)[C@H](Cc1cccnc1)NC(=O)N1CCOCC1	none (no result: HNF4A DNA FP, CSN deneddyl inh)
CCOc1ccc2c(c1)S/C(=C\c1cccs1)C(=O)N2	CSN deneddyl inh 40
CCOc1ccc(Cl)cc1S(=O)(=O)NCc1cccnc1	none
CCN(CC)CCN(Cc1cc2cc3c(cc2[nH]c1=O)OCO3)C(=S)NCc1ccco1	CSN deneddyl inh 35
CC(=O)NC(CC(=O)OC(C)C(=O)Nc1ccc(Cl)cn1)c1ccccc1 (stereo not drawn)	none
O=C(NN1C(=O)/C(=C/c2ccc(O)c([N+](=O)[O-])c2)SC1=S)c1ccccc1Cl	none
COc1ccc(OC)c(-c2c3cc(O)c(=O)cc-3oc3cc(O)c(O)cc23)c1	CSN deneddyl inh 46 (no result: ARFGAP1 inhibitor, ASAP1 GAP inh)
O=C(NN1C(=O)/C(=C/C=C/c2ccccc2)SC1=S)c1ccncc1	HNF4A DNA FP 78.6
O=C1Nc2ccccc2Oc2cc([N+](=O)[O-])ccc21	none
C[C@@H]1ON(C)[C@H]2C[C@H]3c4cc(N5CCCCC5)ccc4CCN3C[C@@H]12	none (no result: HNF4A DNA FP, CSN deneddyl inh)
O=C(NC1CCCC1)c1cc(S(=O)(=O)N2CCCC2)ccc1Cl	none
CCC(CC)c1nnc(NC(=O)c2cc([N+](=O)[O-])ccc2N2CCCCC2)s1	CSN deneddyl inh 47
C[C@H]1CN(c2ccc(N3CCN(C(=O)OC(C)(C)C)C[C@@H]3C)cc2C#N)CCN1Cc1ccccc1	none (no result: HNF4A DNA FP, CSN deneddyl inh)
C#CCOCCOCCOCCNc1nc(N2CCN(C(=O)CCCCCCCCCCNC(=O)[C@H](CCCCN)n3cc(C[C@@H](C)CC)nn3)CC2)nc(N2CCN(C(=O)CCCCCCCCCCNC(=O)[C@@H]([C@H](C)O)n3cc(C)nn3)CC2)n1	HNF4A DNA FP 65, CSN deneddyl inh 66 (no result: ARFGAP1 inhibitor, ASAP1 GAP inh)
Cc1ccc(CC(=O)N/N=C/c2ccc3c(c2)OCO3)cc1	none
CN(Cc1ccccc1)Cc1ccccc1C(O)c1ccccc1 (stereo not drawn)	none
Cc1ccc(NC(=O)CCN2CC(C)OC(C)C2)cc1C (stereo not drawn)	none
COc1ccc(CCC(=O)NCCS(=O)(=O)N2CCN(c3ccc(F)cc3)CC2)cc1	none
Cc1cc(C)c2c(c1)CC(C)(C)CC2=O	HNF4A DNA FP 56.8
CCn1cc(CNC(=O)/C=C/c2ccc([N+](=O)[O-])cc2)c(C)n1	none
CNS(=O)(=O)c1ccc(NC(=O)c2cnn3c(C(F)F)cc(-c4ccccc4)nc23)cc1	CSN deneddyl inh 72
O=C(NN1C(=O)/C(=C/c2ccc(O)cc2)SC1=S)c1ccccc1O	HNF4A DNA FP 105.7
C(=C\c1ccccc1)/CN1CCN(C(c2nnnn2C2CCCC2)C2CC2)CC1 (stereo not drawn)	none
COc1cc(C2C(C(=O)/C=C/c3ccccc3)=C(O)C(=O)N2c2ccccn2)ccc1O (stereo not drawn)	HNF4A DNA FP 40
COC(=O)c1ccc2nc(-c3ccc(C)cc3)c(CC3CCCCC3)n2c1	none
COc1ccc(NC(=O)c2cn(-c3ccccc3)nc2-c2cc3ccccc3o2)cc1	ASAP1 GAP inh 29
CCCCn1c(NC(C)=O)c(C#N)c2nc3ccccc3nc21	none
Cc1cc(CN2CCN(c3ncc(Cc4ccccc4)cn3)CC2)cc(C)c1O	none (no result: HNF4A DNA FP, CSN deneddyl inh)
Cc1ccc(NC(=O)CO/N=C/c2ccc(N(C)C)cc2)cc1	HNF4A DNA FP 72.0, CSN deneddyl inh 50.1
COc1ccc2cc3c(N)nn(C(=O)c4ccccc4[N+](=O)[O-])c3nc2c1	none
CC(C)(C)NS(=O)(=O)c1ccc(NC(=O)CS(=O)(=O)Cc2ccccc2)cc1	none
CC(OC(=O)CC(C)c1ccccc1)C(=O)Nc1ccc(Cl)cn1 (stereo not drawn)	CSN deneddyl inh 43
NS(=O)(=O)c1ccc(CCNC(=O)COC(=O)Cc2ccc(Cl)cc2)cc1	none
CCCCCCCCN1C(=O)[C@@H](CC(=O)NCCCOC)C[C@@]2(C(=O)OC)C1=C[C@H](C1CCCC1)O[C@@H]2C	none (no result: HNF4A DNA FP, CSN deneddyl inh)
C=CCn1c(SCc2ccc3c(c2)OCO3)nc2scc(-c3ccco3)c2c1=O	CSN deneddyl inh 57
CCOC(=O)C1C(c2cc(OC)c(O)c(OC)c2)NC(=S)NC1(O)C(F)(F)F (stereo not drawn)	none
Cn1c(=O)n(CC(=O)NCC2CCCO2)c(=O)c2c3c(sc21)COC(C)(C)C3 (stereo not drawn)	none
CCOc1ccc(NC(=O)/C(C#N)=C\c2ccc(N3CCCC3)c(C)c2)cc1	CSN deneddyl inh 46.8
C#CCOCCOCCOCCNc1nc(N2CCN(C(=O)CCCCCCCCCCNC(=O)[C@@H](CCSC)n3cc(CCO)nn3)CC2)nc(N2CCN(C(=O)CCCCCCCCCCNC(=O)[C@H](CCCN=C(N)N)n3cc(C[C@@H](C)CC)nn3)CC2)n1	CSN deneddyl inh 131 (no result: ARFGAP1 inhibitor, ASAP1 GAP inh)
COC(=O)[C@]12C[C@H](CC(=O)NCc3ccc(OC)c(OC)c3)C(=O)N(CCc3ccc(OC)c(OC)c3)C1=C[C@H](C(C)(C)C)O[C@@H]2C	none (no result: HNF4A DNA FP, CSN deneddyl inh)
CC(C)=CCCC1=CC[C@H]2[C@@H](C1)C(C(C)C)=CC(=O)[C@@]2(C)O	none (no result: HNF4A DNA FP, CSN deneddyl inh)
Cc1sc2ncn(CC(=O)NCCCC(=O)N3CCN(c4ccccc4)CC3)c(=O)c2c1C	CSN deneddyl inh 76
C[C@H](O)[C@@H]1C(=O)N2CCc3c([nH]c4c(-c5ccccc5)cccc34)[C@@H]2C[C@@H]1N(C)C(=O)OCc1ccccc1	none (no result: HNF4A DNA FP, CSN deneddyl inh)
O=C(C(=O)N1CCN(S(=O)(=O)c2ccc(OC(F)(F)F)cc2)CC1)c1cccc(C(F)(F)F)c1	none (no result: HNF4A DNA FP, CSN deneddyl inh)
CN1/C(=C\C(=S)NC(=O)c2ccccc2Cl)C(C)(C)c2ccccc21	HNF4A DNA FP 67.6
Cc1ccc(Nc2nc(N)nc(CSc3nnnn3-c3ccccc3)n2)cc1	CSN deneddyl inh 41
COC(=O)CSc1nnc(CNC(=O)c2cc(OC)c(OC)c(OC)c2)n1C	HNF4A DNA FP 28
Cc1ccc(S(=O)(=O)c2c(N)n(CCCO)c3nc4ccccc4nc23)cc1	CSN deneddyl inh 41
Nc1ccn([C@@H]2O[C@H](CNCc3ccc(C#CCCO)cc3)[C@@H](O)[C@H]2O)c(=O)n1	CSN deneddyl inh 45
Cc1ccccc1S(=O)(=O)c1c(C)cc(C)n(C)c1=O	CSN deneddyl inh 43
CC(=O)NC1CC2CCCC(C1)N2C(=O)Nc1ccc(Cl)c(C(F)(F)F)c1 (stereo not drawn)	HNF4A DNA FP 29.5
Cc1cc(NC(=O)/C(C#N)=C/c2ccc(-c3ccc(SC(F)F)cc3)o2)n(-c2ccccc2)n1	CSN deneddyl inh 64
CC1=C/C(=C(\c2cc(C)c(O)c(Br)c2)c2ccccc2S(=O)(=O)O)C=C(Br)C1=O	ARFGAP1 inhibitor 30
Cc1ccc(-n2cc(C(=O)c3ccc(N4CCN(C)CC4)cc3)nn2)cc1Cl	HNF4A DNA FP 105.4

Screens: PubChem, several laboratories
